Compound activity deposited in PubChem BioAssay by Broad Institute.
Rows were chosen to be rich in hits. Some 2.4% of all compounds tested hit in one or more screens of this group.
EWS-Fli block: EWS/Fli-driven NR0B1 reporter inhibitors, primary screen, A673 cells, NR0B1 luciferase, luminescence, MLPCN library | inhibition, % at 12.6 µM | actives 0.67% (n = 350,000) | viability-normalised | AID 651661, 2012;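 active = mean inhibition of at least 50% after viability correction, with every replicate also passing that limit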;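 also: firefly luciferase signal divided by Alamar Blue viability fluorescence both relative to DMSO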
Ecoli rRNA inh: reduced GFP signal of wild-type E. coli, primary screen, bacterial rRNA inhibitor project, GFP/RFP fluorescence, OD600, single point; E. coli WT GFP vs humanized-ribosome RFP mutants, 24 h; hits give low values; DMSO median 0, no signal -100; GFP signal change (wild-type ribosome), % (no concentration beside the values); actives 1.6% (n = 350,000); AID 720706, 2013;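 active = significant combined selectivity score with lowered wild-type GFP, culture density cut under 30%, mutant RFP and density less affected; inactive = any of these conditions unmet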
E-sel inducer: E-selectin induction in HUVECs, primary screen, imaging, HUVEC, immunofluorescence imaging, single point | P16581 | normalized: neutral wells 0, TNF-alpha wells 100 | activation, % at 7.58 µM | actives 0.37% (n = 260,000) | AID 686992, 2013;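 active = mean E-selectin-positive cell signal at least 10% of the positive control, reached in at least 60% of replicates, without over 20% cell loss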
Target sequence (P16581 whole entry, looked up): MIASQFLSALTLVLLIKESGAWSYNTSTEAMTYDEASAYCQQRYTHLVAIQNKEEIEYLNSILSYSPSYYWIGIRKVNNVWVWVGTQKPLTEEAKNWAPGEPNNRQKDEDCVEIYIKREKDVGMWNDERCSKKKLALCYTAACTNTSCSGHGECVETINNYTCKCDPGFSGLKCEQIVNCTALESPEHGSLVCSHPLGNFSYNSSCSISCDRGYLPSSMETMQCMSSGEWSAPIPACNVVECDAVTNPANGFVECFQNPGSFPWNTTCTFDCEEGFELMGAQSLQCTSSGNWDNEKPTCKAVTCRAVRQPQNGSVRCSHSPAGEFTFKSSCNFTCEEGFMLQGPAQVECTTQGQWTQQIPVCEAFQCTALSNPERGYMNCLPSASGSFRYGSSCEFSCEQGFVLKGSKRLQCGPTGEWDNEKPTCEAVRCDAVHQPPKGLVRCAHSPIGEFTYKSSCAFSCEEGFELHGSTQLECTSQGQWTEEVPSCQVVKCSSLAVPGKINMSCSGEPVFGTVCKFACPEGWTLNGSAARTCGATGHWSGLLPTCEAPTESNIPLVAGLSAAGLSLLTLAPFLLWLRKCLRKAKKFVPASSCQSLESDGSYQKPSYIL
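System: HUVEC, human umbilical vein endothelial cells; quantity: 3,000 cells/well; buffer or medium: EGM-2 medium, gelatin-coated wells; dosing: single-point compound dose; detection: immunofluorescence imaging; evaluation: % PE-positive cells; benchmarks: TNF-alpha, DMSO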
LGR2 inh: inhibitors of bursicon-induced LGR2 CRE-luciferase signal, primary screen, cell-based, HEK293, CRE-luciferase reporter, bursicon stimulation; Drosophila bursicon receptor LGR2 (rickets); actives 0.35% (n = 380,000); inhibition, % at 9.99 µM; AID 720647, 2013; bursicon-stimulated, 4 h;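 active = drop in luminescence signal, shown as inhibition above about 50% in the replicate tests, limit read from the data, passing the limit was not always enough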;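 also: agonist challenge used bursicon conditioned medium at about half maximal strength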
Numbers stand for hits; 0 = inactive; - = not tested or not shown; ! = a repeat was not active.

SMILES | EWS-Fli block | Ecoli rRNA inh | E-sel inducer | LGR2 inh
CCN(CC)S(=O)(=O)c1ccc(N2CCCC2)c(NC(=O)Cc2ccc(OC)cc2)c1 | 0 | -34 | 0 | 0
COc1ccc(CN(C)C[C@H]2OCCCC[C@H](C)Oc3ccc(NC(=O)Nc4cccc5ccccc45)cc3C(=O)N([C@H](C)CO)C[C@H]2C)cc1 | 69.6 | 0 | 0 | 0
C[C@H]1CN([C@@H](C)CO)S(=O)(=O)c2ccc(C3=CCCCC3)cc2O[C@H]1CN(C)Cc1ccncc1 | 0 | 0 | 0 | 0
CCCC(=O)N1CC2(C1)CN(C(=O)C1CCCC1)[C@H](CO)c1[nH]c3cc(OC)ccc3c12 | - | 0 | - | -
COc1cccc(-c2ccc(C3[C@@H]4CN(C(=O)C5CCC5)C[C@H]3N4)cc2)c1 (stereo partly specified) | 0 | 0 | 0 | 0
CCC1=Nc2cc(C(=O)NCCN3CCOCC3)ccc2Sc2ccccc21 | - | 0 | - | 0
COc1ccc(C2=Nc3ccccc3NC(=O)C2N(CCCn2ccnc2)C(=O)c2cccc(S(C)(=O)=O)c2)cc1 (stereo unspecified) | 0 | 0 | 0 | 0
CCOc1ccc(C(=O)Nc2nc(C)c(C(=O)OC)s2)cc1 | 73.1 | 0 | 0 | 0
CC(C)C1CC(CCNCc2ccc3c(c2)OCO3)(c2ccccc2)CCO1 (stereo unspecified) | 0 | -24 | - | 0
C[C@@H]1CN([C@@H](C)CO)C(=O)c2cccc(NC(=O)Nc3cccc4ccccc34)c2O[C@H]1CN(C)S(=O)(=O)c1cn(C)cn1 | - | 0 | 0 | 0
CC(C)C[C@H]1COc2cc(NCc3ccc(Cl)c(Cl)c3)ccc2S(=O)(=O)N1 | 0 | -26 | 0 | 0
C[C@H](NC(=O)[C@@H]1[C@@H](CO)[C@@H]2Cn3c(ccc(C4=CCCC4)c3=O)[C@@H]2N1C)c1ccccc1 | 0 | 0 | 0 | 0
C[C@H](CO)N1C[C@H](C)[C@@H](CN(C)Cc2ccccc2)Oc2ccc(NC(=O)Nc3cccc4ccccc34)cc2CC1=O | 56 | 0 | 0 | 0
O=C1CN(C(=O)c2ccc(Cl)c(S(=O)(=O)N3CCc4ccccc43)c2)c2ccccc2N1 | 0 | -35 | 0 | 0
CCOC(=O)Cc1csc(NC(=O)Cc2ccc(Cl)cc2)n1 | 0 | -22 | - | 0
CO[C@@H]1CN(C)C(=O)c2ccc(NC(=O)Nc3ccc(F)cc3)cc2OC[C@@H](C)N(C(=O)c2ccc(F)cc2)C[C@H]1C | 0 | 0 | 44 | 0
COc1cc(C2C3=C(COC3=O)Oc3cc4c(cc32)OCO4)cc(OC)c1O (stereo unspecified) | 57 | 0 | - | 0
CCOc1cccc(/C=N/NC(=O)c2cc(C3CC3)[nH]n2)c1O | 0 | -17 | - | 0
COc1ccc(-c2cc(NC=O)c3ncc(-c4cccc(C(C)=O)c4)n3c2)cc1 | 0 | 0 | 0 | 0
O=C(Cc1cccc2ccccc12)OCn1nnc2ccccc2c1=O | 0 | -17.9 | 0 | 0
CCCNC(=O)N1C[C@@H](C)[C@H](OC)CN(C)C(=O)c2ccc(NS(=O)(=O)CC(F)(F)F)cc2OC[C@@H]1C | 0 | 0 | 0 | 0
O=C(c1ccc(N2CCCCC2)c([N+](=O)[O-])c1)N1CCN(S(=O)(=O)c2ccccc2)CC1 | 0 | 0 | 0 | 0
O=C(C1CCCN(S(=O)(=O)c2cccc3nonc23)C1)N1CCN(c2ccccc2)CC1 (stereo unspecified) | 0 | -29 | - | 0
C[C@@H]1CN([C@@H](C)CO)C(=O)c2cc(NC(=O)Nc3ccc4c(c3)OCO4)ccc2O[C@H]1CN(C)C | 0 | 0 | 45 | 0
O=C(Nc1cccc(S(=O)(=O)NCc2ccco2)c1)c1cccc(Cl)c1 | 0 | 0 | 199.6 | 0
SMILES | EWS-Fli block | Ecoli rRNA inh | E-sel inducer | LGR2 inh
CCc1cc(/C(Cc2ccccn2)=N\O)c(O)cc1O | 0 | -33 | - | 0
CO[C@H]1CN(C)C(=O)c2ccc(NS(=O)(=O)c3ccccc3)cc2OC[C@@H](C)NC[C@@H]1C | 0 | 0 | 0 | 0
CC(=O)Oc1ccc(N2C(=O)c3cccc4c([N+](=O)[O-])ccc(c34)C2=O)cc1 | 66 | 0 | - | 0
COC(=O)C(=Nc1ccccc1)/C(C(=O)C(=O)N(C)c1ccccc1)=C(\O)c1ccccc1 | 0 | -25 | 0 | 0
O=C(C[C@H]1C/C=C\C[C@@H](Cc2ccc(F)cc2)C(=O)OC[C@H]2CCCN2C1=O)N[C@@H](CO)Cc1ccccc1 | 0 | 0 | 0 | 0
O=C1NC(=O)/C(=C/c2ccc(OS(=O)(=O)c3ccc(F)cc3F)cc2)N1 | 0 | -26.4 | 0 | 0
COc1ccc(S(=O)(=O)N(C)C[C@H]2Oc3ccc(NC(=O)Nc4ccc5c(c4)OCO5)cc3CC(=O)N([C@@H](C)CO)C[C@@H]2C)cc1 | 0 | 0 | 0 | 0
